# In ChEMBL document CHEMBL3861962 (Eur J Med Chem, 2016):
# What was measured:
# [1] = molecular target: T1, Endothelin-1 receptor (Homo sapiens, UniProt P25101); test: Antagonist activity at ETA receptor in human SKNMC cells assessed as inhibition of endothelin-1-induced Ca2+ mobilization by fluorimetric method
# T1 sequence (P25101 whole entry): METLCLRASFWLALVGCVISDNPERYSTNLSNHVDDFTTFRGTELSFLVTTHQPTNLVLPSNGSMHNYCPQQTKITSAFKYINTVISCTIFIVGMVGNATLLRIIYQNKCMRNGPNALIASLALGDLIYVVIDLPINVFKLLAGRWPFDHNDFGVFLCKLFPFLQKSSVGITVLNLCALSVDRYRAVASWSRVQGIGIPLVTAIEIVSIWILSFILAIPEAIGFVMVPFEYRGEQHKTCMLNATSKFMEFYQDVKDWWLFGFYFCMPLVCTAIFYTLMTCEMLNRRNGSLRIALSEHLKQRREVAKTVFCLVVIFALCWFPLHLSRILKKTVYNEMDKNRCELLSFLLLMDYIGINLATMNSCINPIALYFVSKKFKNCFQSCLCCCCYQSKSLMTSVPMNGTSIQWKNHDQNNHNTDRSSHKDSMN
# [2] = molecular target: T2, Endothelin-1 receptor (Homo sapiens) (UniProt P25101); test: Antagonist activity at ETA receptor in human SKNMC cells assessed as inhibition of endothelin-1-mediated Ca2+ mobilization at 100 nM by fluorimetric method relative to control; format: functional, cell-based; conditions: SK-N-MC
# T2 sequence (whole entry): T1 sequence (P25101 whole entry)
# Summary of the method: (§1)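 ETA functional assay run by Cerep in human neuroblastoma SK-N-MC cells at 22 °C with fluorimetric read-out. Test solutions were 1, 10, 100 and 1000 nM. Agonist response is given as % of the control response to 100 nM endothelin-1. For antagonist mode, inhibition is given as % of the control endothelin-1 agonist response, with BQ-123 as reference antagonist.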
# [3] = molecular target: Cytochrome P450 2D6 (Homo sapiens, UniProt P10635); test: Drug metabolism assessed as human recombinant CYP2D6-mediated metabolite formation by measuring parent compound remaining at 5 uM in presence of NADPH after 30 mins by LC-MS/MS analysis; format: ADME; conditions: recombinant enzyme, 0.5 h
# Summary of the method: (§2)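 Substrate at 5 μM final in 100 mM potassium phosphate, pH 7.4, incubated with human liver microsomes or baculovirus-expressed recombinant CYP3A4, 2D6 or 2C9. Reaction started with 1 mM NADPH and run 0, 15 and 30 min at 37 °C. Stopped with ice-cold acetonitrile containing labetalol internal standard, then centrifuged. Supernatant analysed by LC-MS/MS on a C18 column at 40 °C. Blank was enzyme without substrate.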
# [4] = molecular target: T2, Endothelin-1 receptor (Homo sapiens); test: Antagonist activity at ETA receptor in human SKNMC cells assessed as inhibition of endothelin-1-mediated Ca2+ mobilization at 10 nM by fluorimetric method relative to control; format: functional, cell-based; conditions: SK-N-MC
# Summary of the method: as §1
# [5] = molecular target: T3, Endothelin receptor type B (Homo sapiens) (UniProt P24530); test: Antagonist activity at human recombinant ETB expressed in CHOK1 cells assessed as inhibition of endothelin-1-mediated Ca2+ mobilization at 10 nM by fluorimetric method relative to control; format: functional, cell-based; conditions: CHO-K1
# T3 sequence (whole entry): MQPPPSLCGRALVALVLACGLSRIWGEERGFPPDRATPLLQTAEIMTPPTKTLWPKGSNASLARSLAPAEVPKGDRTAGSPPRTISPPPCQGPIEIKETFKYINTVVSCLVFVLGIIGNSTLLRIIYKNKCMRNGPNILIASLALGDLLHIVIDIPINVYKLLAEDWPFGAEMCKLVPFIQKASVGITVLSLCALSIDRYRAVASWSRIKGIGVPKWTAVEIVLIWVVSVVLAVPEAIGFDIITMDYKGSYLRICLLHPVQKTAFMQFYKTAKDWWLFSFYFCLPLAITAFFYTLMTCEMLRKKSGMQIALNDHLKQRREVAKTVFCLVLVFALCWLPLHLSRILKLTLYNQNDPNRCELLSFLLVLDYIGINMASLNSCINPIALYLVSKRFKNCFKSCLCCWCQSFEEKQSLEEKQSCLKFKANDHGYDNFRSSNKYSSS
# Summary of the method: as §1, with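 “ETB” for “ETA”, “recombinant CHO-k1” for “neuroblastoma SK-N-MC”, “BQ-788” for “BQ-123”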
# [6] = molecular target: T2, Endothelin-1 receptor (Homo sapiens); test: Agonist activity at ETA receptor in human SKNMC cells assessed as induction of Ca2+ mobilization at 100 nM by fluorimetric method relative to control; format: functional, cell-based; conditions: SK-N-MC
# Summary of the method: as §1
# [7] = molecular target: T2, Endothelin-1 receptor (Homo sapiens); test: Antagonist activity at ETA receptor in human SKNMC cells assessed as inhibition of endothelin-1-mediated Ca2+ mobilization at 1 nM by fluorimetric method relative to control; format: functional, cell-based; conditions: SK-N-MC
# Summary of the method: as §1
# [8] = Retention time of the compound; format: physicochemical
# [9] = molecular target: T2, Endothelin-1 receptor (Homo sapiens); test: Agonist activity at ETA receptor in human SKNMC cells assessed as induction of Ca2+ mobilization at 1 nM by fluorimetric method relative to control; format: functional, cell-based; conditions: SK-N-MC
# Summary of the method: as §1
# [10] = Metabolic stability in human liver microsomes assessed as parent compound remaining at 5 uM in presence of NADPH after 30 mins by LC-MS/MS analysis; format: ADME; conditions: read-out: Stability
# Summary of the method: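 Pooled human liver microsomes in 100 mM potassium phosphate, pH 7.4, with test compound at 5 μM final. Reaction started with 1 mM NADPH (final) and run at 37 °C in a shaking water bath for 0, 15 and 30 min. Stopped with an equal volume of ice-cold acetonitrile containing 0.6 μM labetalol as internal standard. Protein was spun out and the supernatant analysed by LC-MS/MS. Blank had no compound.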
# [11] = molecular target: Cytochrome P450 2C9 (Homo sapiens, UniProt P11712); test: Drug metabolism assessed as human recombinant CYP2C9-mediated metabolite formation by measuring parent compound remaining at 5 uM in presence of NADPH after 30 mins by LC-MS/MS analysis; format: ADME; conditions: recombinant enzyme, 0.5 h
# Summary of the method: as §2
# [12] = molecular target: T3, Endothelin receptor type B (Homo sapiens); test: Agonist activity at human recombinant ETB receptor expressed in CHOK1 cells assessed as induction of Ca2+ mobilization at 100 nM by fluorimetric method relative to control; format: functional, cell-based; conditions: CHO-K1
# Summary of the method: as §1, with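 “ETB” for “ETA”, “recombinant CHO-k1” for “neuroblastoma SK-N-MC”, “BQ-788” for “BQ-123”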
# [13] = molecular target: Cytochrome P450 3A4 (Homo sapiens, UniProt P08684); test: Drug metabolism assessed as human recombinant CYP3A4-mediated metabolite formation by measuring parent compound remaining at 5 uM in presence of NADPH after 30 mins by LC-MS/MS analysis; format: ADME; conditions: recombinant enzyme, 0.5 h
# Summary of the method: as §2
# [14] = molecular target: T2, Endothelin-1 receptor (Homo sapiens); test: Agonist activity at ETA receptor in human SKNMC cells assessed as induction of Ca2+ mobilization at 10 nM by fluorimetric method relative to control; format: functional, cell-based; conditions: SK-N-MC
# Summary of the method: as §1
# [15] = molecular target: T3, Endothelin receptor type B (Homo sapiens); test: Agonist activity at human recombinant ETB receptor expressed in CHOK1 cells assessed as induction of Ca2+ mobilization at 1 nM by fluorimetric method relative to control; format: functional, cell-based; conditions: CHO-K1
# Summary of the method: as §1, with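 “ETB” for “ETA”, “recombinant CHO-k1” for “neuroblastoma SK-N-MC”, “BQ-788” for “BQ-123”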
# [16] = Cytotoxicity against CHOK1 cells assessed as decrease in cell viability after 24 hrs by MTT assay; format: toxicity, cell-based, Cricetulus griseus; conditions: Chinese hamster, CHO-K1 cells
# Summary of the method: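 CHO-k1 cells grown in phenol-red-free DMEM/F-12 with 10% FBS, seeded at 20,000 cells/well and allowed to attach overnight. Exposure was 24 h to 0.1–200 μM, with DMSO as vehicle control. MTT at 1 mg/mL for 3 h at 37 °C, formazan dissolved in DMSO, absorbance read at 570 nm. Data given as % OD of vehicle control; IC50 taken from dose–response curve fits.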
# Sequence of Cytochrome P450 2C9 (P11712 whole entry): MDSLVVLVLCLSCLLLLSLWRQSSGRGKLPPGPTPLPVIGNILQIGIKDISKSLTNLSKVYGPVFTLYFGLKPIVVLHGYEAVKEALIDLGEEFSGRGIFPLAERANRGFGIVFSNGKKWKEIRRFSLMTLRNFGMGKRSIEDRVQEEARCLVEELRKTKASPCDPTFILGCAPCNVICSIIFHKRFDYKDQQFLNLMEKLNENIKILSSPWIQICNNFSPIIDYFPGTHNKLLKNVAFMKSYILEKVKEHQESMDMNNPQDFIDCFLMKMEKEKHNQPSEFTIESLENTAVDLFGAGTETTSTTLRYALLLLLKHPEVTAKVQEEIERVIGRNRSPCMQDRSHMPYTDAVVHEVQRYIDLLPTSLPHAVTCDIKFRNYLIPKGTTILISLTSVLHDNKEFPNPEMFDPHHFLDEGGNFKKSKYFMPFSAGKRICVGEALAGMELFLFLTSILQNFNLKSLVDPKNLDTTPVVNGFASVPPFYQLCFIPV
# Sequence of Cytochrome P450 2D6 (P10635 whole entry): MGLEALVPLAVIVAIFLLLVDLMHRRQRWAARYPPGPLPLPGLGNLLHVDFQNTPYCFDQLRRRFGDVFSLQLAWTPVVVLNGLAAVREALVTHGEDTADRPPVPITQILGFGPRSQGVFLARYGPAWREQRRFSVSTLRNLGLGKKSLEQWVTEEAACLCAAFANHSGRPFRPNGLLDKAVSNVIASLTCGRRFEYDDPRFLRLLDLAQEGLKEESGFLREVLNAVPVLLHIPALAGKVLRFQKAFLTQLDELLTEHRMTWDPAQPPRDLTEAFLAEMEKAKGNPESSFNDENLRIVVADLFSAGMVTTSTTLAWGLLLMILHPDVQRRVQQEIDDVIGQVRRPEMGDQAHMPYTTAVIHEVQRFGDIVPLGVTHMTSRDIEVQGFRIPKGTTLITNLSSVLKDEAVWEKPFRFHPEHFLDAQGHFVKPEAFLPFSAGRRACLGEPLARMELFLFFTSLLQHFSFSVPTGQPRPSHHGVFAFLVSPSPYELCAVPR
# Sequence of Cytochrome P450 3A4 (P08684 whole entry): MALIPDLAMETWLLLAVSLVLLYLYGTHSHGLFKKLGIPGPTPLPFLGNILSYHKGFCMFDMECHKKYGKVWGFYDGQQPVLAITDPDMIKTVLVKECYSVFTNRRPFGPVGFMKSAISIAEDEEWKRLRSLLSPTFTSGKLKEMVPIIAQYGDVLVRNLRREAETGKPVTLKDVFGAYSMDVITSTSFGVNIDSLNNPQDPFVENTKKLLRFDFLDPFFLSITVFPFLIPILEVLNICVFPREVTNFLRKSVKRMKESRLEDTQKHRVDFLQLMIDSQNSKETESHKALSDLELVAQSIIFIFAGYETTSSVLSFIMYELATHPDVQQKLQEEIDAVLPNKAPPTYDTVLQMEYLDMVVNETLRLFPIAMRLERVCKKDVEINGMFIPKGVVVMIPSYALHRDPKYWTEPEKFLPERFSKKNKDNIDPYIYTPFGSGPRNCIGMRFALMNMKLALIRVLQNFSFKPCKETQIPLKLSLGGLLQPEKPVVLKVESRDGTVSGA
IC50 [1] [µM],inhibition [2] [%],Stability [3] [%],inhibition [4] [%],inhibition [5] [%],Activity [6] [%],inhibition [7] [%],Retention_time [8] [min],Activity [9] [%],"remaining at 0.5 h, 5 µM [10] [%]",Stability [11] [%],Activity [12] [%],Stability [13] [%],Activity [14] [%],Activity [15] [%],Compound,IC50 at 24 h [16] [µM]
0.0754,55,> 99,20,16,-1,-5,5.6,0,99,100,-1,16.3,-1,0,COc1ccccc1Oc1c(NS(=O)(=O)c2ccc(C(F)(C(F)(F)F)C(F)(F)F)cc2)nc(-c2ncccn2)nc1OCCO,159
693,26,> 99,13,5,0,-1,5.48,0,73.9,100,0,19.2,0,0,COc1ccccc1Oc1c(NS(=O)(=O)c2ccc(C(OC)(C(F)(F)F)C(F)(F)F)cc2)nc(-c2ncccn2)nc1OCCO,153
